Measured values collected from several papers.
Protocols differ between the studies behind these lines.
Target: Protein kinase C theta type (PRKCQ, Homo sapiens, UniProt Q04759)

SMILES | test | conditions | measurement | result
Cn1cc(-c2cc(F)cc(N3CCn4c(cc5c4CCCC5)C3=O)c2CO)cc(Nc2ccc(N3CCN(C4COC4)CC3)cn2)c1=O | enzyme activity, inhibitor | 0.1 µM | inhibition | 0%
Cn1cncc1[C@@](O)(COc1ccc(C#N)cc1-c1ccc(OC(F)(F)F)cc1)c1ccc(C#N)cc1 | cell-free assay, competition with immobilised ligand | 1 µM | remaining binding | 100%
O=c1[nH]c2ccccc2n1C1CCN(Cc2ccc(-c3[nH]c4cc5ncnc5cc4nc3-c3ccccc3)cc2)CC1 | cell-free assay | 0.5 µM | remaining signal | 96.4%
COc1ncccc1-c1cnn2ccc(N3CCN(C(=O)OC(C)C)CC3)nc12 | binding, competition with immobilised ligand | 1 µM | remaining binding | 100%
Nc1ncc(-c2nc(N3CCOCC3)nc(N3CCOCC3)n2)c(C(F)F)n1 | cell-free assay, competition with immobilised ligand | 10 µM | remaining binding | 37%
N#CC1(c2ccccn2)CCN(Cc2cc(C(=O)O)c(=O)n3ccccc23)CC1 | cell-free assay, competition with immobilised ligand | 1 µM | remaining binding | 96%
C#Cc1n[nH]c2c(-c3cn(C(C)c4ccccn4)c(=O)[nH]c3=O)cc(F)cc12 (stereo not shown) | enzyme activity, inhibitor | 1 µM | inhibition | 1.2%
Cc1nn(C)cc1-c1nc2c(N3CCN(Cc4ccc(Cl)cc4)CC3)c(Cl)cnc2[nH]1 | binding, competition with immobilised ligand | 1 µM | remaining binding | 100%
Cn1cc(-c2cccc(N3CCc4c(sc5c4CC(C)(C)C5)C3=O)c2CO)cc(Nc2ccncn2)c1=O | enzyme activity, inhibitor | 1 µM | inhibition | -5%
CC(C)(C)c1cc(C=C(C#N)C#N)cc(Br)c1O | enzyme activity, inhibitor | 0.5 µM | remaining activity | 98%
